Data on 2 molecules can be found in publication PMC5915676 (Cell chemical biology, 2016).

The subject of data set [1] is MDA-MB-468 cells. Particulars: 30 μM, ref Mullarky et al., 2016, cited from earlier work.
For data set [2] the following is noted: ref Mullarky et al., 2016; cited from earlier work.
The next data set addresses T1, PHGDH (Homo sapiens, UniProt O43175).
T1 sequence (O43175 1-533): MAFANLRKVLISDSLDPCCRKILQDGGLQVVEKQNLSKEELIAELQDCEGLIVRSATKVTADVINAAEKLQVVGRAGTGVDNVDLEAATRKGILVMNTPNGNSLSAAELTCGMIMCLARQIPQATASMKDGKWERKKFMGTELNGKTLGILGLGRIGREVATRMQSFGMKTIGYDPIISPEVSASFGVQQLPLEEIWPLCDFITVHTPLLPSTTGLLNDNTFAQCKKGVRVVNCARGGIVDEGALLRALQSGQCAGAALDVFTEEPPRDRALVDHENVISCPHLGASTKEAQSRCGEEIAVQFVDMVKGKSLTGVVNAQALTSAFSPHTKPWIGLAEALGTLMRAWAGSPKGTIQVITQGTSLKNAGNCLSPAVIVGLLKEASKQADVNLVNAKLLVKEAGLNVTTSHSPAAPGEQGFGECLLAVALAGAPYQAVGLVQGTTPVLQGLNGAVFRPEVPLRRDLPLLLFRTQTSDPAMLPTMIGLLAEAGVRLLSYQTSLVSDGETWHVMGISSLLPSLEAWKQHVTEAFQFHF
The data set can be described thus: PHGDH enzyme assay coupled with PSAT1 reaction. In kind it is biochemical. The method, boiled down: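 Full-length human PHGDH and PSAT1 were His-purified from E. coli BL21(DE3) (pET21a(+)) by Ni-NTA then gel filtration. PHGDH activity was measured coupled to the upstream PSAT1 reaction. For cofactor competition, enzyme was preincubated 10 min at 25°C with NADH and compound, and Pser was added to start the reaction. For combinations, fixed first-compound levels (0–200 μM) were mixed with second-compound series (0–200 μM) and preincubated with enzyme.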

Another data set concerns the target T2, PHGDH mutant T59A (Homo sapiens, UniProt O43175, T60A).
T2 sequence (O43175 1-533 T60A): T1 sequence (O43175 1-533) with T60A
The data set can be described thus: PHGDH enzyme assay, mutant T59A. The data set is classed as biochemical. Particulars: read-out: IC50, PHGDH enzyme inhibition. The procedure, abridged:
(§1)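 Point mutants were made by QuikChange site-directed mutagenesis of pET-21a(+) wild-type human PHGDH and sequence-verified. Each was expressed in E. coli and purified like the wild type, then assayed for activity and inhibition in the same PSAT1-coupled PHGDH assay.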

The target in a further data set is T3, PHGDH mutant T56AK57A (Homo sapiens, UniProt O43175, K58A/T57A).
T3 sequence (O43175 1-533 T57A/K58A): T1 sequence (O43175 1-533) with T57A, K58A
The data set can be described thus: PHGDH enzyme assay, mutant T56AK57A. The data set is classed as biochemical. Particulars: read-out: IC50, PHGDH enzyme inhibition. The method, boiled down: as §1

In data set [3] the test system is MDA-MB-468 cells. The data set can be described thus: MTT cell viability assay. In kind it is cell-based, human. The note with it: read-out: EC50, antitumor activity (cell viability), MDA-MB-468, 72 h. For orientation: Tetrazolium assays rely on reduction of a dye to a coloured formazan, in cell work by metabolically active cells.
In another data set the test system is HCC70 cells. In words: MTT cell viability assay. In kind it is cell-based, human. Particulars: read-out: EC50, antitumor activity (cell viability), HCC70, 72 h.
Another data set relates to MDA-MB-231 cells. In words: MTT cell viability assay. In kind it is cell-based, human. The note with it: read-out: EC50 (cell viability), MDA-MB-231, 72 h.
Another data set relates to ZR-75-1 cells. In words: MTT cell viability assay. In kind it is cell-based, human. The note with it: selectivity, PHGDH amplified vs non-dependent line.
The subject of a further data set is MCF-7 cells. In words: MTT cell viability assay. The data set is classed as cell-based, human. Particulars: read-out: EC50 (cell viability), MCF-7, 72 h.
Another data set has as its system MCF-10A cells. In words: MTT cell viability assay. The data set is classed as cell-based, human.
Data set [4] relates to panel of cancer cell lines along with one immortalized human breast epithelial cell line. The data set can be described thus: MTT cell viability assay, cell line panel. In kind it is cell-based.
Data set [5] deals with SKOV3 GFP KO control cells. The data set can be described thus: 6-day proliferation assay. In kind it is cell-based, human. Particulars: 50 μM PKUMDL-WQ-2201, 6 days. The method, boiled down:
(§2)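 SKOV3 control (sgRNA against GFP) and PHGDH knockout cells were used. Knockout was made by lentiCRISPR with an exon 8 sgRNA, puromycin selection and single-cell clones, and was western-validated. Cells were grown in RPMI-1640 with 10% FBS and plated at 10,000 cells/well in triplicate. After 24 h they received DMSO or compound, and viable cells were counted daily for 6 days by trypan-blue exclusion on a hemocytometer. Data are mean ± SEM, n=3 biological replicates, two-tailed Student's t-test.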

A further data set deals with SKOV3 PHGDH KO cells. The data set can be described thus: 6-day proliferation assay. In kind it is cell-based, human. Particulars: 50 μM PKUMDL-WQ-2201, 6 days. The procedure, abridged: as §2
Data set [6] relates to serine biosynthesis pathway in SKOV3 GFP KO cells. In words: U-13C-glucose stable isotope labeling, LC-HRMS. The data set is classed as cell-based, human.
For the next data set, the system named is MDA-MB-468 xenografts. In words: MDA-MB-468 xenograft mouse model. In kind it is in vivo, NOD.CB17 Scid/J mice. The note with it: 20, 10 and 5 mg/kg/day IP, 30 days of drug delivery, vs vehicle.
In another data set the test system is MDA-MB-231 xenografts. The data set can be described thus: MDA-MB-231 xenograft mouse model. The data set is classed as in vivo, NOD.CB17 Scid/J mice. The note with it: 20 mg/kg/day IP.
A short description of data set [7]: Body weight of xenograft mice during treatment. In kind it is in vivo. The note with it: over the course of the xenograft experiments.
The mark [8] stands for this setting: 37 μM PKUMDL-WQ-2101, 291 μM PKUMDL-WQ-2201, 24 h treatment.

Positions count from the first letter of the chain named. Entries after “also recorded” stand apart in the source; their conditions may differ. Like-named read-outs stand apart in the source and are kept apart here. Where only a bound is given, the exact number is not on record here.

With CBR-5884, the “inhibition of growth of MDA-MB-468 cells” value is reported as 80% to 90% in the data set with MDA-MB-468 cells [1] (serine-deplete media) and 35% to 60% in the data set on MDA-MB-468 cells [1] (serine-replete media). Besides, in [2], the “stability in mouse plasma” value is listed as “unstable in mouse plasma”.
Regarding `CCNC(=S)N/N=C/c1ccc(-c2ccc(C(=O)O)c(Cl)c2)o1` [PKUMDL-WQ-2201], the “combination effect on PHGDH inhibition (Combination Index)” value is “synergistic interactions” at PHGDH (PKUMDL-WQ-2101 kept at 25 μM, PKUMDL-WQ-2201 1 to 200 μM) and “antagonism” on PHGDH (PKUMDL-WQ-2202 kept at 25 μM, PKUMDL-WQ-2201 varied). The “competition with cofactor NADH” value at PHGDH (compound 50 μM, NADH 5 to 40 μM) is “did not bound in the cofactor site”. Moreover, the IC50 (in general, the midpoint of a concentration-inhibition curve) on PHGDH (read-out: IC50, PHGDH enzyme inhibition, WT PHGDH) was 35.7 ± 8.6 µM; at PHGDH mutant T59A it was 69 ± 40 µM; at PHGDH mutant T56AK57A it was more than 300 µM. The EC50 (in general, the concentration at which the effect is half-maximal) in the data set on MDA-MB-468 cells [3] is 6.9 µM; in the data set with HCC70 cells it was 10 µM; with MDA-MB-231 cells it was more than 200 µM; in the data set with MCF-7 cells it was more than 200 µM; in data set [4] (read-out: EC50 in PHGDH amplified breast cancer cells, serine-replete media), less than 10 µM. Besides, in the data set with ZR-75-1 cells, the “fold more active in MDA-MB-468 and HCC70 than in ZR-75-1” value was 13- to 18 fold. Moreover, in the data set with MCF-10A cells, the cytotoxic effects result was “weak cytotoxic effects”. The “bioactivity in the other three PHGDH non-amplified breast cancer cell lines” value in data set [4] (lines other than ZR-75-1) was “No bioactivities”. The cell growth result is “suppressed” in data set [5] and “remained unaffected” in the data set on SKOV3 PHGDH KO cells. The “m+2, m+6 and m+7 glucose labeling in UTP and ATP” value in [6] (setting [8]) is “decreases”. In addition, the “m+2 glucose incorporation into glutathione” value in data set [6] (setting [8]) is recorded as “decreases in m+2”. Moreover, the “reduction of glucose incorporation into serine and glycine” value in [6] (about IC50 (37 μM PKUMDL-WQ-2101, 291 μM PKUMDL-WQ-2201), 24 h treatment) is on record as “more than 50%”. Besides, the tumor growth entry in the data set with MDA-MB-468 xenografts was “substantial inhibitory effects; also recorded: significantly suppressed the growth of tumors”; with MDA-MB-231 xenografts it was “neither PKUMDL-WQ-2101 nor PKUMDL-WQ-2201 affected tumor growth”. The “body weight (tolerability)” value in [7] is listed as “able to maintain normal body weight”.
